# In ChEMBL document CHEMBL1132342, “Novel hypotensive agents from Verbesina caracasana. 6. Synthesis and pharmacology of caracasandiamide” (1999):
# Several values for one entry are separate records, joined by “and”; a condition that tells them apart may be missing. Equal values may be shown once.
# Legend:
# Rattus norvegicus [1] = assay: Change in diastolic blood pressure after iv administration of 100 ug/Kg in anesthetized rats; assay type: functional, Artery
# Procedure, shortened: (§1)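 Adult male Wistar rats under ip ethylurethane (10% w/v in saline, 1 mL/kg) with tracheal cannula and spontaneous breathing, kept at 37 °C. Arterial BP was recorded by femoral artery catheter; compound in saline (50 µL) was given via femoral vein at 50–3200 µg/kg, ratio 2.0. Peak change is given as mean ± SE, n = 12 (n = 7 at 3200 µg/kg).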
# Rattus norvegicus [2] = assay: Maximum rate of rise of the left ventricular isovolumetric pressure was measured after iv administration of 200 ug/Kg in anesthetized rats; assay type: functional, Heart left ventricle
# Procedure, shortened: (§2)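 Urethane-anesthetized (10% w/v, […] ip in saline) adult male Wistar rats, trachea cannulated, breathing spontaneously, 37 °C. Femoral artery catheter for blood pressure, femoral vein for dosing. Sequential iv doses 50–3200 µg/kg (ratio 2.0) in saline, each given after parameters returned to baseline. Peak changes recorded; means ± SE, n = 12 (n = 7 at 3200 µg/kg).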
# Rattus norvegicus [3] = assay: Change in systolic blood pressure after iv administration of 3200 ug/Kg in anesthetized rats; assay type: functional, Artery
# Procedure, shortened: (§3)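 Male Wistar rats (299 ± 3 g) were anesthetized with ethylurethane ip, tracheally cannulated and breathing spontaneously, at 37 °C, and stabilized for 60 min. Doses of 50-3200 µg/kg (ratio 2.0) in saline were injected by femoral vein, 50 µL each. Recordings: femoral arterial BP, electromagnetic abdominal-aortic flow, SV from integrated pulsatile flow, polygraphic RF. Peak changes, mean ± SE, n = 12 (n = 7 at 3200).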
# Rattus norvegicus [4] = assay: Change in stroke volume after iv administration of 50 ug/Kg in anesthetized rats; assay type: functional; procedure, shortened: as §3
# Rattus norvegicus [5] = assay: Change in mean aortic flow after iv administration of 1600 ug/Kg in anesthetized rats; assay type: functional; procedure, shortened: as §3
# Rattus norvegicus [6] = assay: Change in systolic blood pressure after iv administration of 800 ug/Kg compound (treatment with papaverine(1 mg/Kg/min, iv)in anesthetized rats; assay type: functional, Artery
# Procedure, shortened: (§4)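 Anesthetized rats, n = 6 per group, received iv doses of 200–1600 µg/kg (ratio 2.0) either alone (control) or under pretreatment: continuous iv papaverine infusion 1 mg/kg/min, reserpine 5 mg/kg/day ip for 2 days, or hexamethonium 5 mg/kg iv. Peak changes in BP, heart rate and dP/dt recorded; means ± SE, p < 0.05 versus control.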
# Rattus norvegicus [7] = assay: Change in systolic blood pressure after iv administration of 200 ug/Kg in anesthetized rats; assay type: functional, Artery; procedure, shortened: as §3
# Rattus norvegicus [8] = assay: Change in systolic blood pressure after iv administration of 800 ug/Kg compound (treatment with hexamethonium (5 mg/Kg, iv)in anesthetized rats; assay type: functional, Artery; procedure, shortened: as §4
# Rattus norvegicus [9] = assay: Change in stroke volume after iv administration of 1600 ug/Kg in anesthetized rats; assay type: functional; procedure, shortened: as §3
# Rattus norvegicus [10] = assay: Change in respiratory frequency after iv administration of 50 ug/Kg in anesthetized rats; assay type: functional; procedure, shortened: as §3
# Rattus norvegicus [11] = assay: Change in systolic blood pressure after iv administration of 400 ug/Kg in anesthetized rats; assay type: functional, Artery; procedure, shortened: as §2
# Rattus norvegicus [12] = assay: Change in heart rate after iv administration of 1600 ug/Kg in the presence of noradrenaline (agonist) in anesthetized rats; assay type: functional
# Procedure, shortened: (§5)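 Urethane-anesthetized male Wistar rats (16 rats, two equal groups) received 400 or 1600 µg/kg compound iv. Cardiovascular responses to iv agonist boluses (noradrenaline 1 µg/kg, acetylcholine 2.50 µg/kg, adrenaline, isoprenaline) were measured before and after compound dosing. Peak responses are given as mean ± SE; p < 0.05 versus control mean.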
# Rattus norvegicus [13] = assay: Maximum rate of rise of the left ventricular isovolumetric pressure was measured after iv administration of 1600 ug/Kg in the presence of noradrenaline (agonist) in anesthetized rats; assay type: functional, Heart left ventricle
# Procedure, shortened: (§6)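 Anesthetized male Wistar rats, two groups of 8, received 400 or 1600 µg/kg iv. Before and after this dose, iv agonist challenges were given: noradrenaline 1 µg/kg, adrenaline, acetylcholine 2.50 µg/kg, or isoprenaline. Systolic/diastolic BP, heart rate and dP/dt responses were recorded before (control) and after dosing; significance was set at p < 0.05 versus control.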
# Rattus norvegicus [14] = assay: Change in heart rate after iv administration of 800 ug/kg compound (treatment with reserpine(5 mg/kg/day for 2 days, ip))in anesthetized rats; assay type: functional
# Procedure, shortened: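 Urethane-anesthetized male Wistar rats, 6 per group, received iv doses of 200-1600 µg/kg (ratio 2.0) given alone or under a pretreatment. Pretreatments were continuous iv papaverine infusion (1 mg/kg/min), reserpine 5 mg/kg/day ip for 2 days, or hexamethonium 5 mg/kg iv. Peak changes in femoral arterial BP and HR were recorded; values are mean ± SE.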
# Rattus norvegicus [15] = assay: Maximum rate of rise of the left ventricular isovolumetric pressure was measured after iv administration of 1600 ug/Kg in the presence of adrenaline (agonist) in anesthetized rats; assay type: functional, Heart left ventricle; procedure, shortened: as §6
# Rattus norvegicus [16] = assay: Change in systolic blood pressure after iv administration of 1600 ug/Kg in the presence of acetylcholine (agonist) in anesthetized rats; assay type: functional, Artery
# Rattus norvegicus [17] = assay: Change in respiratory frequency after iv administration of 400 ug/Kg in anesthetized rats; assay type: functional; procedure, shortened: as §3
# Rattus norvegicus [18] = assay: Change in heart rate after iv administration of 1600 ug/Kg in the presence of isoprenaline (agonist) in anesthetized rats; assay type: functional; procedure, shortened: as §5
# Rattus norvegicus [19] = assay: Maximum rate of rise of the left ventricular isovolumetric pressure was measured after iv administration of 800 ug/Kg compound (treatment with papaverine(1 mg/Kg/min, iv)in anesthetized rats; assay type: functional, Heart left ventricle; procedure, shortened: as §4
# Rattus norvegicus [20] = assay: Change in diastolic blood pressure after iv administration of 400 ug/Kg compound (treatment with hexamethonium (5 mg/Kg, iv)in anesthetized rats; assay type: functional, Artery
# Procedure, shortened: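 In anesthetized male Wistar rats, responses to iv compound (200–1600 µg/kg, ratio 2.0) were measured alone and under three pretreatments: continuous iv papaverine infusion (1 mg/kg/min), ip reserpine (5 mg/kg/day for 2 days), or iv hexamethonium (5 mg/kg). Peak changes are given as mean ± SE, n = 6 per group; p < 0.05 versus control.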
# Rattus norvegicus [21] = assay: Maximum rate of rise of the left ventricular isovolumetric pressure was measured after iv administration of 400 ug/Kg in the presence of adrenaline (agonist) in anesthetized rats; assay type: functional, Heart left ventricle; procedure, shortened: as §6
# Rattus norvegicus [22] = assay: Change in systolic blood pressure after iv administration of 400 ug/Kg in the presence of noradrenaline (agonist) in anesthetized rats; assay type: functional, Artery; procedure, shortened: as §6
# Rattus norvegicus [23] = assay: Change in heart rate after iv administration of 200 ug/Kg in anesthetized rats; assay type: functional; procedure, shortened: as §1
# Rattus norvegicus [24] = assay: Change in diastolic blood pressure after iv administration of 400 ug/Kg in the presence of acetylcholine (agonist) in anesthetized rats; assay type: functional, Artery; procedure, shortened: as §5
# Rattus norvegicus [25] = assay: Change in mean aortic flow after iv administration of 100 ug/Kg in anesthetized rats; assay type: functional; procedure, shortened: as §3
# Rattus norvegicus [26] = assay: Change in heart rate after iv administration of 400 ug/Kg in the presence of acetylcholine (agonist) in anesthetized rats; assay type: functional; procedure, shortened: as §5
smiles,measurement,setting,value
COc1ccc(C2C(c3ccc(OC)c(OC)c3)[C@H](C(=O)NCCCC/N=C(\N)NCC=C(C)C)[C@@H]2C(=O)NCCCC/N=C(\N)NCC=C(C)C)cc1OC (stereo not given in full) [CARACASANDIAMIDE],BP,Rattus norvegicus [1],10 mmHg
same,Change in BP,Rattus norvegicus [1],13%
same,Change in dP/dt,Rattus norvegicus [2],22%
same,dP/dt,Rattus norvegicus [2],1369 mmHg s-1
same,BP,Rattus norvegicus [3],-48 mmHg
same,Change in BP,Rattus norvegicus [3],-46%
same,Change in stroke volume,Rattus norvegicus [4],36%
same,Change in mean aortic flow,Rattus norvegicus [5],-49%
same,Mean aortic flow,Rattus norvegicus [5],-36 mL/min
same,BP,Rattus norvegicus [6],-22 mmHg
same,BP,Rattus norvegicus [7],-14 mmHg
same,Change in BP,Rattus norvegicus [7],-13%
same,BP,Rattus norvegicus [8],-50 mmHg
same,Change in stroke volume,Rattus norvegicus [9],-48%
same,Stroke volume,Rattus norvegicus [9],-97 µL
same,Change in respiratory frequency,Rattus norvegicus [10],5 beats min-1 and 5%
same,BP,Rattus norvegicus [11],-20 mmHg
same,Change in BP,Rattus norvegicus [11],-19%
same,Heart rate,Rattus norvegicus [12],13 beats min-1
same,dP/dt,Rattus norvegicus [13],2225 mmHg s-1
same,Heart rate,Rattus norvegicus [14],-9 beats min-1
same,dP/dt,Rattus norvegicus [15],2739 mmHg s-1
same,BP,Rattus norvegicus [16],-38 mmHg
same,Change in respiratory frequency,Rattus norvegicus [17],-3 beats min-1 and -3%
same,Heart rate,Rattus norvegicus [18],79 beats min-1
same,dP/dt,Rattus norvegicus [19],2967 mmHg s-1
same,BP,Rattus norvegicus [20],-45 mmHg
same,dP/dt,Rattus norvegicus [21],6848 mmHg s-1
same,BP,Rattus norvegicus [22],31 mmHg
same,Change in heart rate,Rattus norvegicus [23],-4%
same,Heart rate,Rattus norvegicus [23],-13 beats min-1
same,BP,Rattus norvegicus [24],-45 mmHg
same,Change in mean aortic flow,Rattus norvegicus [25],15%
same,Mean aortic flow,Rattus norvegicus [25],11 mL/min
same,Heart rate,Rattus norvegicus [26],-30 beats min-1
